# Assay results taken from paper PMC4206694 (Journal of Medicinal Chemistry, 2014).
# Columns and labels:
# [1] = test system: newborn hippocampal neurons; assay: In vivo hippocampal neuroprotection assay; design: species or system mouse; settings: for number of surviving newborn hippocampal neurons (BrdU+ cells): ICV 10 μM, Figure 1
# How it was run: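 Adult (12-week) wild-type […] mice, environmentally deprived, four per group. Compound was infused ICV into the left lateral ventricle by implanted osmotic minipump (0.5 μL/h, 7 days) or given IP twice daily. BrdU 50 mg/kg/day IP for 6 days; perfused 24 h after last BrdU. Anti-BrdU staining after formamide/SSC and HCl unmasking. BrdU+ SGZ/dentate cells counted contralaterally, every fifth section, normalized to dentate gyrus volume.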
# [2] = test system: dopaminergic neurons within the SNc; assay: MPTP model of Parkinson's disease; type: in vivo, mouse; settings: BID, 21 days after MPTP; for rescue of TH+ neurons: 10 mg kg^–1 day^–1, IP
# How it was run: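 Adult male C57Bl/6 mice, individually housed 1 week, received free-base MPTP 30 mg/kg/day IP for 5 days. Compound or vehicle was started on day 6, 24 h after the last MPTP dose, and given twice daily for 21 days. After perfusion and fixation in 4% paraformaldehyde, every fourth section through striatum and SNc was stained for tyrosine hydroxylase. TH+ cells were counted blinded; mean ± SEM.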
# [3] = Long-term treatment tolerability; type: in vivo
# CYP2B6 = target: T1, CYP2B6 (Homo sapiens, UniProt P20813); assay: Cytochrome P450 inhibition, CYP2B6; type: in vitro ADME
# T1 sequence (P20813 1-491): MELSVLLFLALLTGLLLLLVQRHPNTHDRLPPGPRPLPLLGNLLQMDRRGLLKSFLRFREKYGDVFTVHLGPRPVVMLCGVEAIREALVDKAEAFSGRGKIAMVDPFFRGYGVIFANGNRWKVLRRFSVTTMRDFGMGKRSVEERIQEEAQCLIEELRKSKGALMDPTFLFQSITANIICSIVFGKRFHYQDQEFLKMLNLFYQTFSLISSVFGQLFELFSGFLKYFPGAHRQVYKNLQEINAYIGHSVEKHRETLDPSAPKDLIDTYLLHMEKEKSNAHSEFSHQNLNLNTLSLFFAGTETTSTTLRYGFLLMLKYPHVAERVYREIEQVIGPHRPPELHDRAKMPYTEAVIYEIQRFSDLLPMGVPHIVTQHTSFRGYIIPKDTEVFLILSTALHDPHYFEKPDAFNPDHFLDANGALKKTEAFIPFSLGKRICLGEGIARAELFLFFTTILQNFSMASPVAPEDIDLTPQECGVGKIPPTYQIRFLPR
# [4] = Pharmacokinetic analysis, plasma and brain levels; type: in vivo, mouse; settings: single time point (6 h) after IP 1, 3, 10 or 30 mg/kg, Figure S3
# How it was run: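 Compound in 5% DMSO/10% cremophor EL/85% D5W (pH 7.2) was dosed to adult mice (0.2 mL total). Mice were killed by CO2. Plasma came from ACD-treated blood spun at 9300g. Brains were rinsed in PBS and homogenized in 3 volumes of PBS. Plasma or lysate (100 μL) was precipitated with 200 μL acetonitrile/0.15% formic acid and spun at 13120g for 5 min. Supernatant was analysed by HPLC/MS/MS.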
# CYP3D6 = CYP3D6 (Homo sapiens, UniProt P10635); assay: Cytochrome P450 inhibition, CYP3D6; type: in vitro ADME
# Sequence of CYP3D6 (P10635 whole entry): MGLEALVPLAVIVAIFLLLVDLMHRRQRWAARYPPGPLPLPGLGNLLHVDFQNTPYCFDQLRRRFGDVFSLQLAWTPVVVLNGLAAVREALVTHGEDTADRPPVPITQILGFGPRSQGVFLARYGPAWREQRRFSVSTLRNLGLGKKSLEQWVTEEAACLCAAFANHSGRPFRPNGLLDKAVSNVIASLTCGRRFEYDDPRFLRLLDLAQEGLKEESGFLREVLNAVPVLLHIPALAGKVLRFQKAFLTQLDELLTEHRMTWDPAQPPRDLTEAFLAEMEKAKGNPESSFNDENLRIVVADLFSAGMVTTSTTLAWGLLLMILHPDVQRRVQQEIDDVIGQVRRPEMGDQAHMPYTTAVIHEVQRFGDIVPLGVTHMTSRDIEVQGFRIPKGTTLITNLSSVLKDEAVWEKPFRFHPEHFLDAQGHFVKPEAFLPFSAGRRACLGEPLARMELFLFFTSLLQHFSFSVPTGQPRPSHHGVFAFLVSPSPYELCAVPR
# CYP3A4 = CYP3A4 (Homo sapiens, UniProt P08684); assay: Cytochrome P450 inhibition, CYP3A4; type: in vitro ADME
# Sequence of CYP3A4 (P08684 whole entry): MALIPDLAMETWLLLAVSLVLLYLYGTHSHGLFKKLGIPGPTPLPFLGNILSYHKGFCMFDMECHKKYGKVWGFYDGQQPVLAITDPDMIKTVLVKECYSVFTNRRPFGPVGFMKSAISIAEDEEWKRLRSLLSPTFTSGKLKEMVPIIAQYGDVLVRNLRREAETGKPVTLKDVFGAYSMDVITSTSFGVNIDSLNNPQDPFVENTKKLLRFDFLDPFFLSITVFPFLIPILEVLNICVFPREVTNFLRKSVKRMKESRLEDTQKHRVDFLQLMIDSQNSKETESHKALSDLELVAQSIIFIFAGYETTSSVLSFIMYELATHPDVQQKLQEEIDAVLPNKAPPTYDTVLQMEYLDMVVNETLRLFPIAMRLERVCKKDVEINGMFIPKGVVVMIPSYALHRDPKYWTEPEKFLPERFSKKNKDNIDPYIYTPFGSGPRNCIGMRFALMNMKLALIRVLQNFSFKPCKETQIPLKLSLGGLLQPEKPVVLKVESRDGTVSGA
# CYP2C9 = CYP2C9 (Homo sapiens, UniProt P11712); assay: Cytochrome P450 inhibition, CYP2C9; type: in vitro ADME
# Sequence of CYP2C9 (P11712 whole entry): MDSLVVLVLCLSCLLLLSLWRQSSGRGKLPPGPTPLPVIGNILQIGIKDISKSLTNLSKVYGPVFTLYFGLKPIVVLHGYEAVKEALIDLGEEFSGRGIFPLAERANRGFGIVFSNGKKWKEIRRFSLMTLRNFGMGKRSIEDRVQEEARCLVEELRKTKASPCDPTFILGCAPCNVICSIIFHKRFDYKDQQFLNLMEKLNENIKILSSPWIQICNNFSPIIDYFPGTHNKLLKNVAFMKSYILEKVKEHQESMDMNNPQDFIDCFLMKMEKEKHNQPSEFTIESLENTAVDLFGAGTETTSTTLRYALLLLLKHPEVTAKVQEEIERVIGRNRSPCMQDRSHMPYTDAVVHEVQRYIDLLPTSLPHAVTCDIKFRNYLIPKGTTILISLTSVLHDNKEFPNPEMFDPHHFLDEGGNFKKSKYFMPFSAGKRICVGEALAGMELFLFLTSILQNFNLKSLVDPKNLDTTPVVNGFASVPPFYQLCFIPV
# μ-opioid receptor = μ-opioid receptor (Homo sapiens, UniProt P35372); assay: Psychoactive Drug Screening Program competition binding, μ-opioid receptor; settings: read-out: IC50 μ-opioid receptor; ligand displacement, PDSP
# Sequence of μ-opioid receptor (P35372 whole entry, species assumed): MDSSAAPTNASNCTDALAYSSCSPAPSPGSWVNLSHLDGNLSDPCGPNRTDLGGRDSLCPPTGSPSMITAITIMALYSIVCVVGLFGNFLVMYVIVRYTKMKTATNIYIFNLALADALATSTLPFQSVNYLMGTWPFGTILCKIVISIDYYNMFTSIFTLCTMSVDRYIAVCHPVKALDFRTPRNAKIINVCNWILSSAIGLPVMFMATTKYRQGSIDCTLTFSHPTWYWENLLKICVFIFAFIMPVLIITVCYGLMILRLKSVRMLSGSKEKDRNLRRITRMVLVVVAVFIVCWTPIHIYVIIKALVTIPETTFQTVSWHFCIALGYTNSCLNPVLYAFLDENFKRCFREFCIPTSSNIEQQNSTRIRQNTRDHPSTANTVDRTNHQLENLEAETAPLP
# CYP2C8 = target: T2, CYP2C8 (Homo sapiens, UniProt P10632); assay: Cytochrome P450 inhibition, CYP2C8; type: in vitro ADME
# T2 sequence (P10632 1-490): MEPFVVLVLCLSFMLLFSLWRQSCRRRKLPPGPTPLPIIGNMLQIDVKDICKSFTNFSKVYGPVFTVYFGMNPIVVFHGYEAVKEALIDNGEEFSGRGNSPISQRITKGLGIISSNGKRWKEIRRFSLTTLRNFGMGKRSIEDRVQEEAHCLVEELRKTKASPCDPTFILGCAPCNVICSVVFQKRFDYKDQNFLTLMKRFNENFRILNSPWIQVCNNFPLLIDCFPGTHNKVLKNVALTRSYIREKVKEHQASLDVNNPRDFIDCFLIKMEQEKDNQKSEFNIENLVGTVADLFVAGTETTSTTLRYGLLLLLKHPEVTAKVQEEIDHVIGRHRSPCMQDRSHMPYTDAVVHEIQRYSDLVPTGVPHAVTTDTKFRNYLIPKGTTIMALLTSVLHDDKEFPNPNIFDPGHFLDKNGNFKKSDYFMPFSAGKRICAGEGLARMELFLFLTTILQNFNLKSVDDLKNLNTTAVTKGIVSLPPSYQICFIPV
# [5] = cited from earlier work
# [6] = test system: newborn hippocampal neurons; settings: cited from earlier work
# [7] = test system: motor neurons in the spinal cord; settings: cited from earlier work
# [8] = test system: dopaminergic neurons within the SNc; settings: cited from earlier work
# [9] = test system: cerebral cortical neurons; settings: cited from earlier work
# [10] = cited from earlier work; remark: listed apart in the source
# [11] = cited from earlier work; remark: listed apart in the source
structure (smiles),measurement,setting,value
"NCC(O)Cn1c2ccc(Br)cc2c2cc(Br)ccc21 (stereo not drawn) [compound 16, 1-Amino-3-(3,6-dibromo-9H-carbazol-9-yl)propan-2-ol]",number of surviving newborn hippocampal neurons (BrdU+ cells),[1]; 7 days,increase in the number of BrdU+ cells compared with vehicle
"COc1cccc(NCC(O)Cn2c3ccc(Br)cc3c3cc(Br)ccc32)n1 (stereo not drawn) [compound 17, 1-(3,6-Dibromo-9H-carbazol-9-yl)-3-((6-methoxypyridin-2-yl)amino)propan-2-ol]",number of surviving newborn hippocampal neurons (BrdU+ cells),[1]; 7 days,increase in the number of BrdU+ cells compared with vehicle
"COc1cccc(NCC(F)Cn2c3ccc(Br)cc3c3cc(Br)ccc32)n1 (stereo not drawn) [compound 15, N-(3-(3,6-Dibromo-9H-carbazol-9-yl)-2-fluoropropyl)-6-methoxypyridin-2-amine]",rescue of TH+ neurons,[2],over 85%
same,dose showing significant neuroprotective effect in MPTP model,[2]; IP,1 mg kg^–1 day^–1
same,"impact on weight, behavior, or appearance",[3]; up to 10 mg kg^–1 day^–1 for 21 days,"no negative impact on the weight, behavior, or appearance"
same,number of surviving newborn hippocampal neurons (BrdU+ cells),[1]; 7 days,approximately doubled
same,dose at which active in hippocampal neuroprotection,"[1]; IP, 7 days",1 mg kg^–1 day^–1
same,dose at which ceiling of efficacy is reached in hippocampal neuroprotection,"[1]; IP, 7 days",10 mg kg^–1 day^–1
"COc1cccc(NC[C@H](F)Cn2c3ccc(Br)cc3c3cc(Br)ccc32)n1 [(−)-15, (S)-N-(3-(3,6-Dibromo-9H-carbazol-9-yl)-2-fluoropropyl)-6-methoxypyridin-2-amine]",CYP2B6 sensitivity,CYP2B6,insensitive
same,plasma and brain concentrations compared with racemic 15,[4],indistinguishable
same,CYP3D6 sensitivity,CYP3D6,insensitive
same,neuroprotective activity in MPTP model (enantiomers),"[2]; IP, Figure 3",strongly protective
same,CYP3A4 sensitivity,CYP3A4,insensitive
same,CYP2C9 sensitivity,CYP2C9,insensitive
same,IC50,μ-opioid receptor,8.2 µM
same,CYP2C8 sensitivity,CYP2C8,insensitive
same,enantiomer-specific neuroprotective activity in mouse model of neurogenesis,"[1]; pure enantiomers dosed ICV 7 days, Figure 2",highly active
COc1cccc(NCC(F)Cn2c3ccc(Br)cc3c3cc(Br)ccc32)c1 (stereo not drawn) [compound 2],antidepressant effect,[5],exert antidepressant effects
same,activity in the in vivo hippocampal neuroprotection assay,[6]; previous studies,substantially improved the activity
same,rescue of TH+ neurons,[2],around 75%
same,dose showing significant neuroprotective effect in MPTP model,[2]; IP,5 mg kg^–1 day^–1
same,motor neuron cell death in spinal cord of G93A SOD1 transgenic mice,[7],minimize motor neuron cell death in the spinal cord
same,"protection of neurons in the substantia nigra, MPTP mouse model",[8],protect neurons in the substantia nigra
same,"impact on weight, behavior, or appearance",[3]; up to 40 mg kg^–1 day^–1 for 21 days,"no negative impact on the weight, behavior, or appearance"
same,"protection of cerebral cortical neurons, moderate fluid percussion TBI",[9],protect rat cerebral cortical neurons
"[N-]=[N+]=NCC(F)Cn1c2ccc(Br)cc2c2cc(Br)ccc21 (stereo not drawn) [compound 11, 9-(3-Azido-2-fluoropropyl)-3,6-dibromo-9H-carbazole]",number of surviving newborn hippocampal neurons (BrdU+ cells),[1]; 7 days,inactive
OC(CNc1ccccc1)Cn1c2ccc(Br)cc2c2cc(Br)ccc21 (stereo not drawn) [compound 1],neuroprotective effect in age-related cognitive decline,[10],neuroprotective effects
same,antidepressant effect,[5],antidepressant activity
same,number of surviving newborn hippocampal cells,"[6]; unbiased in vivo screen, 1 week",approximately doubled
same,motor neuron cell death in spinal cord of G93A SOD1 transgenic mice,[7],minimize motor neuron cell death in the spinal cord
same,neuroprotective effect in retinal degeneration,[11],neuroprotective effects
same,"protection of neurons in the substantia nigra, MPTP mouse model",[8],protect neurons in the substantia nigra
"Cl.NCC(F)Cn1c2ccc(Br)cc2c2cc(Br)ccc21 (stereo not drawn) [compound 12, 3-(3,6-Dibromo-9H-carbazol-9-yl)-2-fluoropropan-1-amine]",number of surviving newborn hippocampal neurons (BrdU+ cells),[1]; 7 days,increase in the number of BrdU+ cells compared with vehicle
